# Rpn11 inh: Rpn11 (human) deubiquitinase inhibition | O00487 | human 26S proteasome, Ub4-pepOG fluorescence polarization; 20S core pre-blocked with epoxomicin | inhibition, % at 20 µM | 360,000 compounds, 0.59% hits | AID 588493;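 active means inhibition at 20 µM, scaled to each plate's controls, above about 33%, limit read from the data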
# HNF4A DNA FP: change in binding of human HNF4 alpha to DNA; P41235; HNF4a-FITC DNA binding, fluorescence polarization, 1 h; activity change, % at 10 µM; 360,000 compounds, 0.3% hits; AID 1224865; in the data active means activity change above about 30%, passing the limit was not always enough
# CSN deneddyl inh: blocks human CSN-mediated cullin deneddylation; 360,000 compounds, 0.38% hits; Purified CSN, SCF-Nedd8-OG deneddylation, fluorescence polarization; Q92905; inhibition, % at 12.5 µM;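 active means pattern-corrected inhibition above about 35%, with an unprinted fluorescence ratio check between 0.5 and 1.5, limit read from the data, passing the limit was not always enough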;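 further: 0% = enzyme with substrate and 100% = substrate without enzyme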
#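 assay system = purified human Csn5 enzyme expressed in HEK293T cells | amount = 0.24 nM enzyme | buffer or medium = Tris/NaCl/DTT buffer, pH 7.5 | reagent = 10 nM SCFSkp2-Nedd8OG | compound = one concentration, 12.5 µM, 0.25% DMSO | times = 90 min reaction at room temperature | signal = FP | read-out basis = % inhibition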
# Neddylation inh: inhibitors of human cullin neddylation. P61081+Q13564. AID 651699. TR-FRET cullin neddylation, biochemical. inhibition, % at 25 µM. 360,000 compounds, 0.58% hits; in the data active means inhibition above about 36%
# Target sequence (P61081 whole entry, looked up): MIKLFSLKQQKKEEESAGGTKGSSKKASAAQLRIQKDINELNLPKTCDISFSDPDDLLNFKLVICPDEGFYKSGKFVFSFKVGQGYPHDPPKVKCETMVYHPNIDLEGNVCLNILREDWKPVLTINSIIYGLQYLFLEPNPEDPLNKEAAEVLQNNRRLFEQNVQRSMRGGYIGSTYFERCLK
# Target sequence (Q13564 whole entry, looked up): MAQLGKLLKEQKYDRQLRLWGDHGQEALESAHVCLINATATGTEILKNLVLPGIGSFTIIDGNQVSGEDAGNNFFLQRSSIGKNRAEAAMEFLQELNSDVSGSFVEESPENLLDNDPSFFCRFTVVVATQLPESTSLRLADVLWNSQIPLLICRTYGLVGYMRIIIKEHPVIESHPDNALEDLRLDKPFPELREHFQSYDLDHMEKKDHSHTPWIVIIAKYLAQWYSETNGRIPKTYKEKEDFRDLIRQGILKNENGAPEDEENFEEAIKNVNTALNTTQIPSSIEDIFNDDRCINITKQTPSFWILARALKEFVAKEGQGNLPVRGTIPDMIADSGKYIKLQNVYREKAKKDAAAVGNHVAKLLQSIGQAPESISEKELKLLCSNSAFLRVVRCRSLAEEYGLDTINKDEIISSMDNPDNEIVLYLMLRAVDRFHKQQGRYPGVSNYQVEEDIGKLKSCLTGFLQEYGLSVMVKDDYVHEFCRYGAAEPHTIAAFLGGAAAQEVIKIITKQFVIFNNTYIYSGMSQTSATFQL
# PREPL inhibitor: inhibits the human prolyl oligopeptidase-like enzyme; Q4J6C6; 320,000 compounds, 0.68% hits; inhibition, % at 5.96 µM; recombinant PREPL, fluorescence polarization activity-based probe; in the data active means inhibition above about 43%;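 further: 0% = enzyme with DMSO and 100% = wells lacking enzyme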
# TbMetRS inhib: Trypanosoma brucei MetRS inhibition | purified T. brucei MetRS, ATP depletion, Kinase-Glo luminescence | inhibition, % at 11.9 µM | 360,000 compounds, 0.4% hits;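 active means inhibition above a per-plate cutoff of the control wells' mean inhibition plus 3 SD, cut at about 5.5% in these data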;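 further: 0% = DMSO wells median and 100% = median of wells with control inhibitor compound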
#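 Test system: purified T. brucei MetRS enzyme. Also added: ATP, methionine and E. coli bulk tRNA substrates. Compound: 11.9 µM single point. Schedule: 15 min enzyme-compound preincubation, 2 h reaction, 10 min detection, 25 °C. Signal: luciferase luminescence of residual ATP, Kinase-Glo. Evaluation: percent inhibition versus plate control medians. Controls: DMSO wells, low control.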
# Rpn11 confirm: Rpn11 inhibition confirmation, single concentration; shares compounds with Rpn11 inh; purified human 26S proteasome, Ub4-pepOG fluorescence polarization; proteasome pretreated with epoxomicin; inhibition, % at 20 µM; 1,900 compounds, 29% hits
# MMP-2 counter: counter-screen for RPN11 inhibitors: inhibition of human MMP-2. 1,900 compounds, 4% hits. shares compounds with Rpn11 inh. recombinant MMP-2, FRET peptide cleavage fluorescence. inhibition, % at 20 µM;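 further: human MMP-2 activated beforehand with APMA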
# Thrombin inh: counter-screen for RPN11 inhibitors: inhibition of bovine thrombin; shares compounds with Rpn11 inh; bovine thrombin cleavage of Ub4-pepOG, fluorescence polarization; inhibition, % at 20 µM; 1,900 compounds, 13% hits;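 active means mean inhibition at least 40% at 20 µM, or signal 3 deviations below plate average, so some actives read negative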;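 further: plate controls were thrombin with DMSO for no effect and buffer wells lacking thrombin for full effect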
# An asterisk follows results filed as active; . = not tested or not shown. An excerpt weighted towards active compounds, which were near 2.4% of everything screened. Unless noted, no stated cut-off is given here; in the data, active means inhibition above about 40%; inactive means the rest.
SMILES,Rpn11 inh,HNF4A DNA FP,CSN deneddyl inh,Neddylation inh,PREPL inhibitor,TbMetRS inhib,Rpn11 confirm,MMP-2 counter,Thrombin inh
NS(=O)(=O)c1ccc(NC(=O)Nc2ccccc2)cc1,41*,-3,1,12,0,3,-14,-11,-31
CC(=O)NN1C(=O)c2ccc3c4c(ccc(c24)C1=O)C(=O)N(NC(C)=O)C3=O,-4,0,-1,-66,14,-1,.,.,.
Cc1cccc2sc(NC(=O)C3CCCN(S(=O)(=O)c4cccc5nonc45)C3)nc12 (centres undefined),58*,21,6,-88,0,0,41*,-27,-19
O=C(NCCS(=O)(=O)N1CCN(c2ccccc2)CC1)C1CCCCC1,1,1,1,-6,.,0,.,.,.
CSc1ccc(C(=O)C2CCCN(C(=O)c3nonc3C)C2)cc1 (centres undefined),-5,-4,2,-252,8,-1,.,.,.
O=C(CCc1nc2ccccc2c(=O)[nH]1)OCc1ccccc1F,0,0,-2,7,-1,1,.,.,.
CC1(C)CC(=O)C=C(c2ccc(-c3cccc4c3sc3ccccc34)cc2)C1=O,-6,3,1,-7,.,-1,.,.,.
COc1ccc(-c2ccc(/C=C3/C(=N)N4C=CSC4=NC3=O)o2)c([N+](=O)[O-])c1,41*,2,-2,-19,16,1,3,-13,13
CCOc1ccc2nc(SCC(=O)NCc3ccco3)sc2c1,44*,10,10,5,-2,0,-15,8,-9
CCS(=O)(=O)C1=NN2C(=N)/C(=C\c3ccc(OC(=O)c4ccco4)c(OC)c3)C(=O)N=C2S1,46*,20,22,-73,51*,0,22,-4,19
COc1ccc(-c2cc(C(=O)Nc3cc(Br)ccc3O)no2)cc1,55*,25,6,1,0,-1,17,-19,-2
COc1cc(NC(=O)CCn2c(=S)[nH]c3ccccc3c2=O)cc(OC)c1OC,64*,19,4,-338,.,0,103*,39,11
O=[N+]([O-])c1nccn1CCCCCCN1CCOCC1,-2,0,0,-17,.,0,.,.,.
O=C(CCCN1C(=O)/C(=C\c2cccs2)SC1=S)Nc1ccccn1,34*,1,6,-33,2,0,5,-35,-8
COc1ccc(N2CCN(c3cc(C(=O)Nc4cc(OC)c(OC)c(OC)c4)ncn3)CC2)cc1OC,-10,4,-4,5,.,1,.,.,.
COc1ccc(C(=O)N/C(=C/c2ccco2)C(=O)N2CCCCCC2)cc1,50*,15,3,5,8,-1,-4,-32,-18
NC(=O)COC(=O)c1cc(-c2ccco2)nc2ccccc12,-1,-7,0,20,13,-1,.,.,.
Cc1cc(C(F)(F)F)c(C#N)c(SCC(=O)Nc2nc3cc(Br)ccc3s2)n1,53*,3,11,-75,4,-1,30,7,-13
Cn1c(=O)c2nc3ccccc3nc2n(C)c1=O,0,1,9,14,4,0,.,.,.
CNC(=O)c1c[nH]c2ccc(S(=O)(=O)Nc3cccc(SC)c3)cc2c1=O,-6,-4,1,1,.,2,.,.,.
CCN1C(=O)[C@H]2[C@@H](c3ccc(OC)cc3)N[C@]3(CCCN(Cc4ccc(Br)cc4)C3=O)[C@H]2C1=O,-5,1,5,2,.,-1,.,.,.
CN1C[C@@H]2[C@@H]3C(=O)N(Cc4ccccc4)C(=O)[C@@H]3[C@](C)(C1=O)N2C(=O)c1ccc(Br)cc1,4,-1,-5,-1,.,0,.,.,.
CC(C)c1ccc2c(c1)C1Cc3ccccc3C1N2 (centres undefined),57*,0,14,16,-5,-1,2,6,-3
O=C(NN1C(=O)/C(=C/c2ccc(O)c([N+](=O)[O-])c2)SC1=S)c1ccccc1Cl,71*,28,22,-136,24,-8,51*,-8,42*
CCOC(=O)C1CCCN(Cc2nc3ccc([N+](=O)[O-])cc3c(=O)n2-c2ccc(OC)cc2OC)C1 (centres undefined),109*,37*,4,-19,11,-1,0,-25,-15
SMILES,Rpn11 inh,HNF4A DNA FP,CSN deneddyl inh,Neddylation inh,PREPL inhibitor,TbMetRS inhib,Rpn11 confirm,MMP-2 counter,Thrombin inh
CCN(CC)c1ccc(/C=N/N=C(c2ccccc2)c2ccccc2)c(O)c1,50*,29,-9,9,-1,-1,0,-22,-24
COc1cc(/C=C2\C(=N)N3N=CSC3=NC2=O)ccc1OS(=O)(=O)c1ccccc1,9,0,1,-4,.,0,.,.,.
c1ccc(-c2oc3ncnc(NCCCn4ccnc4)c3c2-c2ccccc2)cc1,12,2,5,.,2,-1,.,.,.
Cc1cc2nc(-c3nnnn3C3CCCCC3)c(=O)[nH]c2cc1C,.,-2,-3,.,.,0,.,.,.
COc1ccc(N2C(=O)c3ccccc3NC23CCCC3)cc1,37*,-3,-1,.,-1,-1,-5,-36,0
CN1CCN(C(c2ccc(C(F)(F)F)cc2)c2cc(Cl)c3cccnc3c2O)CC1 (centres undefined),.,.,.,.,8,.,.,.,.
CN1CC=C2C(C#N)=C(N)C(C#N)(C#N)[C@H](c3ccoc3)[C@H]2C1,-146,-74,-84,34,34,0,.,.,.
CCOc1cc(/C=C/C(=O)c2ccc(OC)c(CN3CCOCC3)c2)cc(Br)c1O,68*,5,21,-4,-3,-1,72*,2,80*
O=C(Nc1ccc(-c2nc3cc(Cl)ccc3c(=O)o2)cc1)c1ccco1,50*,-4,13,.,3,-1,-6,-21,-25
Cc1cccc(C)c1NC(=O)C1(C)CSCC(=O)N1Cc1cccs1 (centres undefined),.,2,4,3,.,0,.,.,.
COc1ccc(Nc2c(-c3cc4ccccc4o3)nc3nc(C)cc(C)n23)cc1,.,11,1,26,.,0,.,.,.
CCN(CC)c1ccc(/C=N/NC(=O)c2ccco2)c(O)c1,47*,14,6,30,3,0,16,-26,8
Cc1c(C(=O)NCc2ccc3c(c2)OCCO3)sc(=O)n1Cc1ccc(S(=O)(=O)N(C)C)cc1,-3,2,-3,-5,.,0,.,.,.

# Screening data deposited in PubChem by several laboratories.
